Data from ChEMBL document CHEMBL4680065, “Pharmacophore-based screening of diamidine small molecule inhibitors for protein arginine methyltransferases” (RSC Med Chem, 2021).
pIC50: −log10 of the molar value.

Tests used:
[1] = target: T1, Histone-arginine methyltransferase CARM1 (Homo sapiens) (UniProt Q86X55); assay: Inhibition of recombinant GST-tagged CARM1 (unknown origin) expressed in Escherichia coli assessed as residual activity at 10 uM using histone H3.3 peptide as substrate incubated for 120 mins in presence of [3H]-SAM cofactor by radioactive filter plate assay relative to control
T1 sequence (whole entry): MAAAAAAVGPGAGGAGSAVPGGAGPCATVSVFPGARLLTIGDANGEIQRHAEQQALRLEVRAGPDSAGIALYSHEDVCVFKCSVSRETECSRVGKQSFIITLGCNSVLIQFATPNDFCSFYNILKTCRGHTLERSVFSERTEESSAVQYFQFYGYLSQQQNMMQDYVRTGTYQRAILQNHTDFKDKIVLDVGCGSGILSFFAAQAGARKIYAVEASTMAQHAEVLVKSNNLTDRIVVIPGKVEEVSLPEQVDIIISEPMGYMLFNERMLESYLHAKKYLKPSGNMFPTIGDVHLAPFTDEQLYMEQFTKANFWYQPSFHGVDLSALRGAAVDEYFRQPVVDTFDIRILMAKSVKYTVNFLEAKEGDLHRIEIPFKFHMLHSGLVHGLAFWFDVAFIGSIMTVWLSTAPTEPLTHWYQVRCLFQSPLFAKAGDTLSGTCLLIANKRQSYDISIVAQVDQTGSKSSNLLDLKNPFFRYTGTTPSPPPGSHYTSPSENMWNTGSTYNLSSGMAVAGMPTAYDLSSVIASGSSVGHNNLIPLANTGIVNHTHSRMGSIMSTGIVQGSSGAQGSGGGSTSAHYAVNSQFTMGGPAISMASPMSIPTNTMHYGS

[2] = target: T2, Protein arginine N-methyltransferase 7 (Homo sapiens) (UniProt Q9NVM4); assay: Inhibition of recombinant GST-tagged PRMT7 (unknown origin) expressed in Escherichia coli assessed as residual activity at 10 uM using biotin-labeled SMD1 as substrate incubated for 120 mins in presence of [3H]-SAM cofactor by scintillation proximity assay relative to control
T2 sequence (whole entry): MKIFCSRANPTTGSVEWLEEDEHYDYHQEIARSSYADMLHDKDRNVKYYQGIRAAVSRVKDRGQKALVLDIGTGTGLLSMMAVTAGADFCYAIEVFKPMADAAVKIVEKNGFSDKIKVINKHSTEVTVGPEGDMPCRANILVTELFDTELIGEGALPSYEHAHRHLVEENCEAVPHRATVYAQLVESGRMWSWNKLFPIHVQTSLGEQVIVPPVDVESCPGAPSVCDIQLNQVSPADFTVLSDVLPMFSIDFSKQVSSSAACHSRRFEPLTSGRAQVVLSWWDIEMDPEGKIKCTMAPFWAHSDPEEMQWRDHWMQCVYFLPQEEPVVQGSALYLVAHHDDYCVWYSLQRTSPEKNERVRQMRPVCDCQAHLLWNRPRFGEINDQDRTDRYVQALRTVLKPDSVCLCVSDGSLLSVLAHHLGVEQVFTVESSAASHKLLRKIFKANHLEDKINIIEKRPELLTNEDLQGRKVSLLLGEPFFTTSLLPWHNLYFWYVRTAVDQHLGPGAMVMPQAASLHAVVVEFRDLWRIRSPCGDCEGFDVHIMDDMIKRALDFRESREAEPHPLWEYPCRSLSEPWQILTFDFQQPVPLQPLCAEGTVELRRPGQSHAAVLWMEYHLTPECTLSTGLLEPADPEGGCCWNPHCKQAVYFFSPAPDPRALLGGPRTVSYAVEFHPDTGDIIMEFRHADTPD
How it was run: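 Single-point profiling used 10 μM inhibitor added to the enzyme, [3H]-SAM and substrate mixture. Methylated substrate was quantified by scintillation proximity assay. Reactions were held at initial rate, with yield under 10% and substrate near Km. Enzyme, [3H]-SAM and substrate final levels are given in the supplement.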

K562 = assay: Antiproliferative activity against human K562 cells assessed as inhibition of cell growth measured after 72 hrs by CellTiter-Glo assay; format: functional, cell-based; conditions: K562, 72 h
How it was run: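 Cells were cultured with the test agent, serially diluted, for 72 h. The control received the same amount of DMSO. Cell viability was then measured, and IC50 values were taken from sensitivity curves.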

[3] = target: Protein arginine N-methyltransferase 1 (Homo sapiens, UniProt Q99873); assay: Inhibition of PRMT1 in human MEG-01 cells assessed as reduction in RBM15 methylation level measured after 24 hrs by immunoblotting analysis; format: cell-based
How it was run: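 MEG01 cells were cultured for 24 h with the inhibitor (100 nM, 200 nM) or with DMSO control. Cell extracts were resolved by SDS-PAGE and immunoblotted with anti-methyl-RBM15 antibody and the pan-asymmetric methylation antibody α-Asym24. Equal loading was checked by Ponceau S staining.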

Protein arginine N-methyltransferase 1, sequence (Q99873 whole entry, looked up): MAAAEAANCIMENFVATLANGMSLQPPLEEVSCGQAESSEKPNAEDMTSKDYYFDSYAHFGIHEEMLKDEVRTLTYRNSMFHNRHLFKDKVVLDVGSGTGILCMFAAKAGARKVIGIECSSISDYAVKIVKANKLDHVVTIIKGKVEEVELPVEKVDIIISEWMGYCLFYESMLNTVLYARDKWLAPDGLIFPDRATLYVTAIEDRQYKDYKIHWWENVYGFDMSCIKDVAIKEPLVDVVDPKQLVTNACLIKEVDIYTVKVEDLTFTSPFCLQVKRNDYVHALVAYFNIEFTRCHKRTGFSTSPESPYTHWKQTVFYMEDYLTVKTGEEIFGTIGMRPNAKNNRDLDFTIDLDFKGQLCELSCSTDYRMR

SMILES: N=C(N)c1ccc(Nc2ccc(-c3cc4ccc(C(=N)N)cc4[nH]3)cc2)cc1
- Activity [1]: 50.7%
- Activity [2]: 32.1%
- pIC50 (K562): 5.97
- inhibition [3]: Dose-dependent effect
